The subject of test [1] is Aorta. Kind of test: Vasorelaxant activity in Sprague-Dawley rat aorta assessed as inhibition of phenylephrine-induced contraction after 15 to 20 mins relative to phenylephrine. Format: functional. In a few lines: (§1)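 Aortic rings from male Sprague-Dawley rats (4–6 months, ~250 g), equilibrated at least 1 h, then precontracted isometrically with PE (1 µM). Once contraction stabilized (~20 min), compounds were added cumulatively at 15–20 min intervals, up to 300 µM. Vehicle-treated control tissues were run in parallel. Relaxation is expressed as % of PE contraction (Emax), n = 4. EC50 was taken as 50% of maximum relaxation, from nonlinear regression of concentration-response curves.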

For test [2], the system named is Aorta. Kind of test: Vasorelaxant activity in Sprague-Dawley rat aorta assessed as inhibition of phenylephrine-induced contraction after 15 to 20 mins. The format is functional, tissue-based. A digest of the protocol: as §1

For the compound `O=C1/C(=C/c2cccc(Br)c2)Oc2cc(O)cc(O)c21`, in the test with Aorta [1], the Emax was 59.2%.

`C=CCc1cc(O)cc2c1OC(c1ccc(Cl)cc1)CC2=O` (racemic): the EC50 in the test on Aorta [2] is 4.6 µM; in the test on Aorta [2] (read-out: pEC50 (converted)), 4.68 µM. For the same compound, the Emax with Aorta [1] was 95.1%.

Consider `C=CCc1c(O)ccc2c1OC(c1ccc3c(c1)OCO3)CC2=O` (racemic), for which the EC50 is 9.4 µM in the test with Aorta [2] and 9.33 µM in the test with Aorta [2] (read-out: pEC50 (converted)). Moreover, the Emax in the test on Aorta [1] turned out to be 96.6%.

`C=CCc1c(O)ccc(C(=O)/C=C/c2ccc(O)cc2)c1O`: the EC50 with Aorta [2] and in the test on Aorta [2] (read-out: pEC50 (converted)) was 89.1 µM each time. For the same compound, the maximum response (Emax) in the test with Aorta [1] was found to be 73.4%.

For the compound `C=CCc1c(O)cc(O)c(C(=O)/C=C/c2ccc(O)cc2)c1O`, the EC50 in the test on Aorta [2] and in the test on Aorta [2] (read-out: pEC50 (converted)) was 24 µM throughout. Moreover, the Emax in the test with Aorta [1] worked out at 108%.

As for `C=CCc1cc(O)cc2c1OC(c1ccc(O)cc1)CC2=O` (racemic), the EC50 was 34.5 µM in the test on Aorta [2] and 33.9 µM in the test with Aorta [2] (read-out: pEC50 (converted)). The Emax in the test on Aorta [1] worked out at 95.3%.

In the case of `C=CCc1c(O)ccc2c1OC(c1ccc(Cl)cc1)CC2=O` (racemic), the EC50 in the test on Aorta [2] is 142 µM; with Aorta [2] (read-out: pEC50 (converted)) it was 145 µM. In the test on Aorta [1], the Emax came out at 70.8%.

For `O=c1cc(-c2cccc(Br)c2)oc2cc(O)cc(O)c12`, the EC50 in the test on Aorta [2] was 36.8 µM; in the test on Aorta [2] (read-out: pEC50 (converted)), 36.3 µM. Moreover, the Emax with Aorta [1] turned out to be 84.3%.

For the compound `C=CCc1c(O)cc(O)c2c1OC(c1cccc(O)c1)CC2=O` (racemic), the EC50 with Aorta [2] was 37 µM; with Aorta [2] (read-out: pEC50 (converted)), 36.3 µM. Also, in the test on Aorta [1], the maximal effect (Emax) stood at 97.8%.

On to `O=C(/C=C/c1ccc2c(c1)OCO2)c1c(O)cc(O)cc1O`, for which the EC50 was 22.5 µM with Aorta [2] and 22.4 µM in the test on Aorta [2] (read-out: pEC50 (converted)). The Emax with Aorta [1] stood at 104%.

Turning to `C=CCc1cc(O)cc(C(=O)/C=C/c2ccc(O)cc2)c1O`, the Emax in the test on Aorta [1] was determined as 59.8%.

`C=CCc1c(O)ccc2c1OC(c1ccc(O)c(OC)c1)CC2=O` (racemic): in the test on Aorta [1], the Emax stood at 85%.

As to `C=CCc1c(O)cc(O)c2c1OC(c1ccc(OC)cc1)CC2=O` (racemic), the Emax with Aorta [1] was determined as 81%.

For `C=CCc1c(O)cc(O)c2c1OC(c1cccc(Br)c1)CC2=O` (racemic), the maximal response (Emax) in the test with Aorta [1] is 78.8%.

Consider `O=C1CC(c2cccc(Br)c2)Oc2ccc(O)cc21` (racemic), for which the figures for the EC50 in the test with Aorta [2] and with Aorta [2] (read-out: pEC50 (converted)) were 38.5 µM and 38 µM, respectively. Moreover, the Emax in the test with Aorta [1] turned out to be 91.8%.

Take `C=CCc1cc(O)cc2c1OC(c1cccc(O)c1)CC2=O` (racemic): the EC50 in the test with Aorta [2] and with Aorta [2] (read-out: pEC50 (converted)) was 10.2 µM throughout. The Emax in the test on Aorta [1] came out at 90.2%.

As to `O=C1CC(c2cccc(Br)c2)Oc2cc(O)cc(O)c21` (racemic), the EC50 with Aorta [2] was 42.4 µM; with Aorta [2] (read-out: pEC50 (converted)), 43.7 µM. Also, in the test with Aorta [1], the Emax was determined as 93.5%.

As to `C=CCc1c(O)ccc2c1OC(c1ccc(O)cc1)CC2=O` (racemic), the EC50 in the test with Aorta [2] and in the test with Aorta [2] (read-out: pEC50 (converted)) was 26.9 µM throughout. Moreover, the Emax in the test with Aorta [1] is 87.2%.

`C=CCc1c(O)cc(O)c2c1OC(c1ccc(O)cc1)CC2=O` (racemic): the EC50 with Aorta [2] is 32.1 µM; in the test on Aorta [2] (read-out: pEC50 (converted)), 32.4 µM. In addition, the maximum response (Emax) with Aorta [1] worked out at 98.6%.

In the case of `O=c1cc(-c2ccc3c(c2)OCO3)oc2cc(O)ccc12`, the EC50 was 81.7 µM in the test with Aorta [2] and 81.3 µM in the test with Aorta [2] (read-out: pEC50 (converted)). Besides, the Emax with Aorta [1] is 82.1%.

On to `O=C1CC(c2ccc3c(c2)OCO3)Oc2cc(O)cc(O)c21` (racemic), for which the EC50 was 20.1 µM in the test on Aorta [2] and 20 µM with Aorta [2] (read-out: pEC50 (converted)). In the test with Aorta [1], the Emax worked out at 97.2%.

Regarding `O=c1c(O)c(-c2ccc(O)c(O)c2)oc2cc(O)cc(O)c12` [QUERCETIN], the EC50 in the test with Aorta [2] (read-out: pEC50 (converted)) was 245 µM. Moreover, the maximal effect (Emax) in the test on Aorta [1] worked out at 91.3%.

With `O=C1/C(=C/c2ccc3c(c2)OCO3)Oc2cc(O)cc(O)c21`, the EC50 with Aorta [2] is 220 µM; in the test with Aorta [2] (read-out: pEC50 (converted)), 224 µM. Further, the Emax in the test on Aorta [1] was determined as 58.4%.

Take `C=CCc1c(O)cc(O)c2c1OC(c1ccc(Cl)cc1)CC2=O` (racemic): in the test with Aorta [1], the Emax worked out at 77.6%.

For the compound `C=CCc1cc(O)cc2c(=O)cc(-c3ccc(O)cc3)oc12`, the EC50 in the test on Aorta [2] and in the test with Aorta [2] (read-out: pEC50 (converted)) was 51.3 µM each time. In addition, the maximal effect (Emax) in the test on Aorta [1] was determined as 67.3%.

As for `O=C(/C=C/c1cccc(Br)c1)c1c(O)cc(O)cc1O`, the EC50 in the test with Aorta [2] (read-out: pEC50 (converted)) was 21.4 µM. Further, in the test on Aorta [1], the Emax came to 99.8%.

Take `C=CCc1c(O)ccc(C(=O)/C=C/c2ccc3c(c2)OCO3)c1O`: in the test with Aorta [1], the maximal effect (Emax) was determined as 71.8%.

For the compound `C=CCc1c(O)cc(O)c2c1OC(c1cccc(Cl)c1)CC2=O` (racemic), in the test on Aorta [1], the Emax was found to be 76.7%.

In general, Emax refers to the greatest response seen or fitted, relative to the assay's reference.

The values above are taken from ChEMBL document CHEMBL1140852, “Synthesis, biological evaluation and quantitative structure-activities relationship of flavonoids as vasorelaxant agents” (Bioorg Med Chem, 2009).
